Data set [1] addresses hERG (KCNH2) (Homo sapiens, UniProt Q12809). Nature of the data set: Inhibition of hERG expressed in HEK293 cells at 10 uM relative to control. It counts as cell-based. To be noted: HEK293 cells expressing hERG. On the technique in general: Block of hERG is tested as a sign of cardiac risk.
For data set [2], the target named is TLR7 and TLR8 (Homo sapiens) (UniProt Q9NYK1+Q9NR97). The data set can be described thus: Agonist activity at human TLR7/8 expressed in human PBMC cells assessed as induction of VEGF secretion incubated for 12 hrs by multiplexed immunoassay. To be noted: filed as agonist. It counts as cell-based. Put shortly:
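Healthy-volunteer PBMCs from a single donor were isolated by Ficoll−Hypaque gradient and plated at 2.0 × 10⁶ cells/mL. They were stimulated for 12 h with escalating compound concentrations. Supernatants were assayed in duplicate on a 41-analyte magnetic bead cytokine/chemokine panel read by Luminex. EC_max is the concentration giving maximal cytokine induction.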

In data set [3] the target is T1, Toll-like receptor 9 (Homo sapiens) (UniProt Q9NR96).
T1 sequence (whole entry): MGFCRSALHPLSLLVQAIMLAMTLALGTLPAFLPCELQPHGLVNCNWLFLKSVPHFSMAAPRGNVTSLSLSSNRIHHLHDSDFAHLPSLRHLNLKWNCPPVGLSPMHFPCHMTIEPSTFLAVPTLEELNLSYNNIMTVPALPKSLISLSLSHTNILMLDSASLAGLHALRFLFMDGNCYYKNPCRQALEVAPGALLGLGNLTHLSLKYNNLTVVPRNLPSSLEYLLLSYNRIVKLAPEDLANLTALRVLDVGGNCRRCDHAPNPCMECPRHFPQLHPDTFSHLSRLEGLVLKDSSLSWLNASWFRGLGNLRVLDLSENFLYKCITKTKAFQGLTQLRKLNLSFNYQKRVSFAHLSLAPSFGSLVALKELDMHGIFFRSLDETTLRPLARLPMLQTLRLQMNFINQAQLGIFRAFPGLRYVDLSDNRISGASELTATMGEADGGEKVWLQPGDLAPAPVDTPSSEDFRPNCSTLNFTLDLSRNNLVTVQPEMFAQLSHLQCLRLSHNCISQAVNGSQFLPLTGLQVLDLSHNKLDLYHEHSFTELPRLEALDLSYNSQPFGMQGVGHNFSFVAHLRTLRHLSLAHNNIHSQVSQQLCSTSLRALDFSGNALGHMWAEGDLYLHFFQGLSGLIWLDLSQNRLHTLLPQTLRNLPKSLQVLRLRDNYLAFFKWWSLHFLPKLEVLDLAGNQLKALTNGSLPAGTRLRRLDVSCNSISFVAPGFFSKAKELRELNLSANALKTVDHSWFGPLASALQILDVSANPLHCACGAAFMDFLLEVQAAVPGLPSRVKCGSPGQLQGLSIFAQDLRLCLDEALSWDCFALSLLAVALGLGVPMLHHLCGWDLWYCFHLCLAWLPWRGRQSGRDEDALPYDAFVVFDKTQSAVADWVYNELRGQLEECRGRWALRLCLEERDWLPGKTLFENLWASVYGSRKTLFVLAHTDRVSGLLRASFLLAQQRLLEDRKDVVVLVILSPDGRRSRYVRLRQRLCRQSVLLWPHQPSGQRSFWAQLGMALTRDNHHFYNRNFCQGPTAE
The data set can be described thus: Agonist activity at human TLR9 expressed in HEK-Blue hTLR9 cells assessed as activation of NFkappaB incubated for 6 to 16 hrs by SEAP reporter gene based assay. It counts as cell-based. The settings on record: time 6-16 hrs. Summed up: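 HEK293-derived SEAP reporter cells stably expressing the matching human TLR (2, 3, 4, 7, 8 or 9), kept under selection antibiotics. SEAP is driven by an NF-κB/AP-1-inducible promoter. HEK-Blue Null2-k (no TLR7/8) serves as the parental line. Cells were given escalating concentrations of stimuli for 6−16 h, then SEAP was read with HEK-Blue detection at 620 nm.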
Background: A reporter such as luciferase makes a cellular process visible.

Data set [4] can be described thus: Acute toxicity in BALB/c mouse assessed as white discharge from eyes at 15 to 80 mg/kg, ip administered as single dose measured after 24 hrs. The settings on record: in vivo, dose 15-80 mg/kg. In kind it is organism-based.
Data set [5] can be described thus: Subacute toxicity in BALB/c mouse assessed as pathological changes in heart at 15 mg/kg, ip administered as single dose by H and E staining based microscopic analysis. The settings on record: in vivo. In kind it is organism-based. Put shortly: (§1)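 Subacute toxicity study in BALB/c mice given ip TLR7/8 agonist. Tissues from treated and control mice were examined by hematoxylin and eosin staining.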

Data set [6] is described as follows: Acute toxicity in BALB/c mouse assessed as body weight regain at 60 mg/kg, ip administered as single dose measured after 4 days. The settings on record: in vivo, 96 h, time 4 day. It counts as organism-based.
Data set [7] can be described thus: Subacute toxicity in BALB/c mouse assessed as pathological changes in spleen at 15 mg/kg, ip administered as single dose by H and E staining based microscopic analysis. In kind it is organism-based. The settings on record: in vivo. Put shortly: as §1
Data set [8] in a line: Subacute toxicity in BALB/c mouse assessed as pathological changes in kidney at 15 mg/kg, ip administered as single dose by H and E staining based microscopic analysis. It counts as organism-based. The settings on record: in vivo. Put shortly: as §1
Data set [9] can be described thus: Induction of phospholipidosis in human HepG2 cells assessed as intracellular accumulation of phospholipids at 3 uM incubated for 48 hrs by […] staining based fluorescence microscopic analysis. It counts as cell-based. The settings on record: hepg2, 48 h. Summed up:
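HepG2 cells were screened in vitro for phospholipidosis using HCS LipidTOX Red phospholipidosis detection reagent. Compound was tested at 3 μM and compared with a vehicle group.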

The text below walks through data of ChEMBL document CHEMBL5036324 (J Med Chem, 2021).

SMILES strings stand for the structures. Activity calls are given as the source filed them. The rule behind the calls is not given here.

TLR7 and TLR8 (Homo sapiens), sequence (Q9NR97 whole entry, looked up): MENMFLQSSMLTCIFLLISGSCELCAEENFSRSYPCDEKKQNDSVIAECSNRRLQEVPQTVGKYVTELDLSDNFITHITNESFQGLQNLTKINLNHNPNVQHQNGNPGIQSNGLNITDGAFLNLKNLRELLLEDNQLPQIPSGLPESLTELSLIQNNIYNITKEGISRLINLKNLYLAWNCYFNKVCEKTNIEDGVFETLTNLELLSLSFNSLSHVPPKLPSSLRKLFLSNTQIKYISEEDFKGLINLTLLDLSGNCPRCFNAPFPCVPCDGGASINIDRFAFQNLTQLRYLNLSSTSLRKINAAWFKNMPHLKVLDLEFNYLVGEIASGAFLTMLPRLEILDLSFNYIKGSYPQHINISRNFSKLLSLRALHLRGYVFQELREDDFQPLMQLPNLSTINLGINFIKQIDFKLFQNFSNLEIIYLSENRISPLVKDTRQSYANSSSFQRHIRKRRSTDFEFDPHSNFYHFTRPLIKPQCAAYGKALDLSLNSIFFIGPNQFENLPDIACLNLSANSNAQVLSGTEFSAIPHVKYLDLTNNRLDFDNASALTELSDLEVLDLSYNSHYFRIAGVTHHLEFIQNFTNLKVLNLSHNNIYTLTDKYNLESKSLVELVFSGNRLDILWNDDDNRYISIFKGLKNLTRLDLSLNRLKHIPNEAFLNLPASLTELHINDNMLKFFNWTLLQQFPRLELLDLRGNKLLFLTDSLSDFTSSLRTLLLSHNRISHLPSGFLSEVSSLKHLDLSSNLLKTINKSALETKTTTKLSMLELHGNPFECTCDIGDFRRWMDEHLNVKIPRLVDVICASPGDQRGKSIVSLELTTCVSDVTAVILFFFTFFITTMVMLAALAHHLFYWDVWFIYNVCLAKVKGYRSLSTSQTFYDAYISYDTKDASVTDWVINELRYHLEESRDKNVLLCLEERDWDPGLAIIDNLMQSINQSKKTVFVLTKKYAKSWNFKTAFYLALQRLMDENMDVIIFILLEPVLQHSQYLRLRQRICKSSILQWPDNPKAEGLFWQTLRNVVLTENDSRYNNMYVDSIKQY
TLR7 and TLR8 (Homo sapiens), sequence (Q9NYK1 whole entry, looked up): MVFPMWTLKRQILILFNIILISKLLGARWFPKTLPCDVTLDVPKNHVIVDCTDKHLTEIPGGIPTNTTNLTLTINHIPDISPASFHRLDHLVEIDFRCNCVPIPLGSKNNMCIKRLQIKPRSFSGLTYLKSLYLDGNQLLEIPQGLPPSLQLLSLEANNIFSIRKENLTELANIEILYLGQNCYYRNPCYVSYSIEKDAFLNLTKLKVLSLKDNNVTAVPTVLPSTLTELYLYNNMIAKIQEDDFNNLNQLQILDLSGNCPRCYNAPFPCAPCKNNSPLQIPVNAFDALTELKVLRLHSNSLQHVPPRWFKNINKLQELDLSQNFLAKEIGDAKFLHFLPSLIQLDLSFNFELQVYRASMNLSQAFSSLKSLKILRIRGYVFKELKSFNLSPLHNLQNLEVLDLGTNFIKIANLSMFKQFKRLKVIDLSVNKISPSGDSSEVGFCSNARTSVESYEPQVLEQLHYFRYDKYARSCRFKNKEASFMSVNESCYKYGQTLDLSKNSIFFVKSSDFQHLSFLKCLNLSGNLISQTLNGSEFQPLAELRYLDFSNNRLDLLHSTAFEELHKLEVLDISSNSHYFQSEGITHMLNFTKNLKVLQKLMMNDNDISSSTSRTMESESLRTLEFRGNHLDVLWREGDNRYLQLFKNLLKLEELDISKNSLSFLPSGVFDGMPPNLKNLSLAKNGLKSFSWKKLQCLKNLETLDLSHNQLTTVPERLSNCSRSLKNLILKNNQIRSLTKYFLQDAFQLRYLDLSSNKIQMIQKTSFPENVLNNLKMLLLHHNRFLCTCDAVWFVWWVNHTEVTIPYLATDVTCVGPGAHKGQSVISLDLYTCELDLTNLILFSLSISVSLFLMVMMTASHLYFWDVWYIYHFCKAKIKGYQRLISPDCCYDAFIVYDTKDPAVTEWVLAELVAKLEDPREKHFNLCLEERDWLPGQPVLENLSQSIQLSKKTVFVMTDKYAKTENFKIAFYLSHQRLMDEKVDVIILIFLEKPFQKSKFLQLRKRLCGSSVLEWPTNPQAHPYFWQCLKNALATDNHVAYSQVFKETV
hERG (KCNH2), sequence (Q12809 whole entry): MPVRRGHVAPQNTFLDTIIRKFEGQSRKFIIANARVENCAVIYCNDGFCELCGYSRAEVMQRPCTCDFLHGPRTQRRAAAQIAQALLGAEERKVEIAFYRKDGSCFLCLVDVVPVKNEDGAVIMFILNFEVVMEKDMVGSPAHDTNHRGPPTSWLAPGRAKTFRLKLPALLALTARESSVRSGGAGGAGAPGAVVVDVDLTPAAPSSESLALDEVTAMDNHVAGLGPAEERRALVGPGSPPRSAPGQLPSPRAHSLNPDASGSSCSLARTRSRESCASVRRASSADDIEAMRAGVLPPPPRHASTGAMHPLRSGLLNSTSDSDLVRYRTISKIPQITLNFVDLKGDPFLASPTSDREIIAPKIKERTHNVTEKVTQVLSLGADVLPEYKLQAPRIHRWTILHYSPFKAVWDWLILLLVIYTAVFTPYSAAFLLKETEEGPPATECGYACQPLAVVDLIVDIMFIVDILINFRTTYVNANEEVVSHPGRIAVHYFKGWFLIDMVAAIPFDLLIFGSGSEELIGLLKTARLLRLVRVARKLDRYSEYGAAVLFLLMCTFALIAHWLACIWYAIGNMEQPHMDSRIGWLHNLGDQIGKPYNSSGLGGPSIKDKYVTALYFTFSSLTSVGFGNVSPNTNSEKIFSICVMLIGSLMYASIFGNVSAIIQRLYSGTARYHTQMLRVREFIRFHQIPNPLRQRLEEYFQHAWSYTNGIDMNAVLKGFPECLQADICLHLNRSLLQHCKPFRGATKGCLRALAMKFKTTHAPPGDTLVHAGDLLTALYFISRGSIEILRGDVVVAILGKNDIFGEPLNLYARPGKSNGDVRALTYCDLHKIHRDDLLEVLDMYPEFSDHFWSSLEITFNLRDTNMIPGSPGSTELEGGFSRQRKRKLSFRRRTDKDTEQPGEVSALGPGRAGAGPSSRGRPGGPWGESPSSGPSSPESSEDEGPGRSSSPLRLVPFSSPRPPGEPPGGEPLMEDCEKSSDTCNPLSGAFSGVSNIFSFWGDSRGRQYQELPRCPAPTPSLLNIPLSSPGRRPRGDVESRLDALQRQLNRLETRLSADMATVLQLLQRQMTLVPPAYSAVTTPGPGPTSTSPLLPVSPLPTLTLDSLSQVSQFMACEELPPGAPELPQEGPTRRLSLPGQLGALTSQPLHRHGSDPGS

Consider `CCCCNc1nc(N)nc2ccc(Cc3ccc(CN(C)C)cc3)nc12`, for which, in data set [1], the inhibition at 10 µM stood at 89.3%. Also, the outcome in [2] was Active. Moreover, in data set [3], the outcome was inactive. Moreover, the Activity entry in [4], in [5], in data set [6], in data set [7], in data set [8] and in data set [9] was “Non-Toxic” in each case.

`COCCNc1nc(N)nc2ccc(Cc3ccc(CN(C)C)cc3)nc12` gave an inhibition at 10 µM in [1] of 14.8%. Besides, the outcome in [2] was Active. The result in [3] was inactive. In addition, the Activity entry in [4], in data set [5], in data set [6], in data set [7], in data set [8] and in data set [9] was “Non-Toxic” each time.

A word on the inhibition: it is the share of the control response that was lost under treatment.
